From ChEMBL document CHEMBL1147539, “Synthesis and biological evaluation of novel, selective, nonsteroidal glucocorticoid receptor antagonists” (Bioorg Med Chem Lett, 2004)
pIC50: −log10 of the molar value.

What was measured:
[1] = target: T1, Glucocorticoid receptor (Homo sapiens, UniProt P04150); assay: Displacement of [3H]dexamethasone from human Glucocorticoid receptor (GR)
T1 sequence (P04150 whole entry): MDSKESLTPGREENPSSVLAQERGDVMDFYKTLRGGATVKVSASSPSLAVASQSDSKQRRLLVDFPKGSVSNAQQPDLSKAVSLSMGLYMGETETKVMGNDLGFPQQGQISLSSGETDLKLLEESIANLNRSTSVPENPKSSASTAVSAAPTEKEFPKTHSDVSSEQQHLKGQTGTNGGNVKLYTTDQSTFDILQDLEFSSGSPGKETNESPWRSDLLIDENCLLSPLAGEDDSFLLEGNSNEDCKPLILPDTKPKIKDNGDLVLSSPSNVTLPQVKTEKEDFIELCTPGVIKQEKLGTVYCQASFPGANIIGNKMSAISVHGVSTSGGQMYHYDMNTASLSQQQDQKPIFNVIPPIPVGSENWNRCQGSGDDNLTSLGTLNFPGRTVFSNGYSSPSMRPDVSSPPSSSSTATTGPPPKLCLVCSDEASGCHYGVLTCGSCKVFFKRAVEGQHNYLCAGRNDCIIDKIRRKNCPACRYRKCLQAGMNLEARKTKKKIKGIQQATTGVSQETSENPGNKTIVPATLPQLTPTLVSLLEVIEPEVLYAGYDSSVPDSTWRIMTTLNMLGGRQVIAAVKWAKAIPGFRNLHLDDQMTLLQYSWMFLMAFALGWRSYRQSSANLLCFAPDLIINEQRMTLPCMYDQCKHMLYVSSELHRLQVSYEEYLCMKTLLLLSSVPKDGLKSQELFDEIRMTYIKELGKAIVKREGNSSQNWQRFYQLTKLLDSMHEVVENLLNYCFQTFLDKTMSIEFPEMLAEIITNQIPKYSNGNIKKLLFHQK

[2] = target: T1, Glucocorticoid receptor; assay: Effect on human Glucocorticoid receptor (GR) in a whole cell assay to measure functional cellular GR-antagonism (GRAF)
[3] = target: T2, Estrogen receptor (Homo sapiens, UniProt P03372); assay: Displacement of [3H]estradiol from human estrogen receptor alpha
T2 sequence (P03372 whole entry): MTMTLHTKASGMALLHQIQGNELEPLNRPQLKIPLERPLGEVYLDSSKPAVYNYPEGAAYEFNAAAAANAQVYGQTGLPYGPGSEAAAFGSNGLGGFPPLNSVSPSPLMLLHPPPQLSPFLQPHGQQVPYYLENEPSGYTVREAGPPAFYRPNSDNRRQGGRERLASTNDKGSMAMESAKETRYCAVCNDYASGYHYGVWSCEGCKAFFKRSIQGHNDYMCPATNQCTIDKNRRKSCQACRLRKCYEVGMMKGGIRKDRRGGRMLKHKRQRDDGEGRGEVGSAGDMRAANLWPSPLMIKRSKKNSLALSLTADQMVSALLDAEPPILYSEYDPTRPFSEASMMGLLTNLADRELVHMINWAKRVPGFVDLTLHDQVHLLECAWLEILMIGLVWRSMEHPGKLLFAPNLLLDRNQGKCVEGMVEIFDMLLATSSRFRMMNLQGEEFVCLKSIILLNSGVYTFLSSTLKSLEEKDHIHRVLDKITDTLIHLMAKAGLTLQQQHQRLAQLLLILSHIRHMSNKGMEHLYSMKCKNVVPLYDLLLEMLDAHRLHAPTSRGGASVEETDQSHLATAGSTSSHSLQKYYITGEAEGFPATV
Outline: (§1)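 Human steroid receptor (PR, MR, AR, ERα) binding measured by radioligand displacement, with IC50s determined in duplicate. Values without a range come from a single experiment, and values with a range are geometric means of repeat experiments.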

[4] = target: T1, Glucocorticoid receptor; assay: Displacement of [3H]dexamethasone from human Glucocorticoid receptor (GR); Value ranges from 378-814 nM
[5] = target: T3, Mineralocorticoid receptor (Homo sapiens, UniProt P08235); assay: Displacement of [3H]aldosterone from human Mineralocorticoid receptor; outline: as §1
T3 sequence (P08235 whole entry): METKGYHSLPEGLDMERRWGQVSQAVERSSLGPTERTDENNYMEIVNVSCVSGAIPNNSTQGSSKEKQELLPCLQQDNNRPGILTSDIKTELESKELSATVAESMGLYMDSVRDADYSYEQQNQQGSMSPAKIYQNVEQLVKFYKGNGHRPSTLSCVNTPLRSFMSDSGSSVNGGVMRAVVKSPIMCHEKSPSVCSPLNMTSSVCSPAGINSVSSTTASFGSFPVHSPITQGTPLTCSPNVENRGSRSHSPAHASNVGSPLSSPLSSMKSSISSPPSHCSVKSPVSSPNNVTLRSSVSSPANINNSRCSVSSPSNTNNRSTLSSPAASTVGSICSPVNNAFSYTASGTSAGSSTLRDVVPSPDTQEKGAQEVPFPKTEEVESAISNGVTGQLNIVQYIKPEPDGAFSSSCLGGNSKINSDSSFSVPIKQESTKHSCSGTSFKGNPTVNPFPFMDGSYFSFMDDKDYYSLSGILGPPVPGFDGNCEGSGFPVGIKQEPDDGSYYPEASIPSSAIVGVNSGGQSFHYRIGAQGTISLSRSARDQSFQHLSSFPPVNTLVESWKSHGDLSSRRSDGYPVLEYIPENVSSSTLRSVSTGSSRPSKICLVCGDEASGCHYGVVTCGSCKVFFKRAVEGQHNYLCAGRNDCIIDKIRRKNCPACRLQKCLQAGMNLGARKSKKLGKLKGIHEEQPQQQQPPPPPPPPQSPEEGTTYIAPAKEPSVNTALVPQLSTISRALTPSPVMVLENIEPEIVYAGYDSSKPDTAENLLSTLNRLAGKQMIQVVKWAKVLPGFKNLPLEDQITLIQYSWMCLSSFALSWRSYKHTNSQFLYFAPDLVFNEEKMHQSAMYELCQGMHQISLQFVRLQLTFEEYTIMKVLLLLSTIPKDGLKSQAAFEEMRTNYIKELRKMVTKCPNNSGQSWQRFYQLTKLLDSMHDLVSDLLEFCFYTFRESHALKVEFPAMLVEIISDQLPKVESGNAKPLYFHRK

[6] = target: T4, Progesterone receptor (Homo sapiens, UniProt P06401); assay: Displacement of [3H]progesterone from human Progesterone receptor; outline: as §1
T4 sequence (P06401 whole entry): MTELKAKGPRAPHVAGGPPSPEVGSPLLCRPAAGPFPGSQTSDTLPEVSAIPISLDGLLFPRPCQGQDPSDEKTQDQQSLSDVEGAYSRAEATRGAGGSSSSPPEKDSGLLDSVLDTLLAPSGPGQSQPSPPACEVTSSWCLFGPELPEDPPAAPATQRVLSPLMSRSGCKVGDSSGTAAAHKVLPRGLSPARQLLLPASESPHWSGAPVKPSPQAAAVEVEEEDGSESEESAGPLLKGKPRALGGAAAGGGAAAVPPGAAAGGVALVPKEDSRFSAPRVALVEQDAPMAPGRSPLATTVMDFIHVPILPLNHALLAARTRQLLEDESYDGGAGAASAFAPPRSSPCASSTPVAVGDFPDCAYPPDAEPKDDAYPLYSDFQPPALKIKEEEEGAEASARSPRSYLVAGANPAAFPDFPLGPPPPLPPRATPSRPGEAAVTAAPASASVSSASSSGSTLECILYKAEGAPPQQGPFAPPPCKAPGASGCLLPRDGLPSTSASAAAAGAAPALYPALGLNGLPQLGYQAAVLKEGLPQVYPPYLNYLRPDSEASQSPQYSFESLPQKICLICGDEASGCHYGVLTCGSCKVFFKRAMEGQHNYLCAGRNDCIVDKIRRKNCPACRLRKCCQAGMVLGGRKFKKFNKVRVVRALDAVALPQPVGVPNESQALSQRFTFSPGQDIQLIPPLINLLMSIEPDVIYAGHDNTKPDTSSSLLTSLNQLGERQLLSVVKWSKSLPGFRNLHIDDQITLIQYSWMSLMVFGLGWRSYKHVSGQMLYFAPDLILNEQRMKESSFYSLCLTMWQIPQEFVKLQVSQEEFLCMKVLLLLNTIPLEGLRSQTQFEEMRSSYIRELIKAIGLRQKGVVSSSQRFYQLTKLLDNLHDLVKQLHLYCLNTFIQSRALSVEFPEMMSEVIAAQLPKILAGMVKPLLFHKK

[7] = target: T5, Androgen receptor (Homo sapiens, UniProt P10275); assay: Displacement of [3H]mibolerone from human Androgen receptor
T5 sequence (P10275 whole entry): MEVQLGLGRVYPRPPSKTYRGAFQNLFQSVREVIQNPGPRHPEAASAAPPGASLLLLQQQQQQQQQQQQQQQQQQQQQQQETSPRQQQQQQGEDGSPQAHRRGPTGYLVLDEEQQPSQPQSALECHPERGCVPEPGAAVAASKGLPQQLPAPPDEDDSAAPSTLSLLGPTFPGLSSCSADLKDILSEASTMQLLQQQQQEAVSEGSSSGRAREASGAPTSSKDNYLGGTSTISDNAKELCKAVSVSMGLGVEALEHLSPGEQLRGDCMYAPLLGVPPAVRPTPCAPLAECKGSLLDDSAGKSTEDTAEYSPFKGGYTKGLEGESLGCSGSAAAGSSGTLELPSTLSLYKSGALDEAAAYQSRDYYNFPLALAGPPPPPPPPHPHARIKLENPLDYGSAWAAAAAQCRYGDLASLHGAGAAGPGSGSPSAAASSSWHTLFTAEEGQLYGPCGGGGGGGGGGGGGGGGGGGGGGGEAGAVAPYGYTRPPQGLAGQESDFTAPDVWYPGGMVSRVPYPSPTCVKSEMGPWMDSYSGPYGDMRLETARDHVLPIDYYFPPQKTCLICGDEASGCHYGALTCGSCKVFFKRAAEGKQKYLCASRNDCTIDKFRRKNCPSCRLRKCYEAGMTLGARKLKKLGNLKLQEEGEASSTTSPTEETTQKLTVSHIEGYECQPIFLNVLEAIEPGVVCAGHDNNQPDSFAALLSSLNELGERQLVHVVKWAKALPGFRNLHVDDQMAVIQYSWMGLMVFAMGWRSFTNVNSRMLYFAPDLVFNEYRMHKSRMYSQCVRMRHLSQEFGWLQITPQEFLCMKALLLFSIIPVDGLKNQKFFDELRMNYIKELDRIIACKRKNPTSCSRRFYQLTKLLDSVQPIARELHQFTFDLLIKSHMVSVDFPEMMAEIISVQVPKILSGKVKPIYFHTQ

[8] = target: T1, Glucocorticoid receptor; assay: Displacement of [3H]dexamethasone from human Glucocorticoid receptor (GR); […]
[9] = target: T1, Glucocorticoid receptor
[10] = target: T1, Glucocorticoid receptor; remark: listed apart in the source
[11] = target: T1, Glucocorticoid receptor; remark: listed apart in the source

| SMILES | pIC50 [1] | pIC50 [2] | further results |
| --- | --- | --- | --- |
| CNc1cccc(C2Oc3cccc(OC)c3-c3ccc(NS(C)(=O)=O)cc32)c1 (stereo not given) | 7.64 | 6.74 | – |
| CCCCCC1Oc2cccc(OC)c2-c2ccc(NS(C)(=O)=O)cc21 (stereo not given) | 7.68 | – | – |
| COc1cccc2c1-c1ccccc1C(c1ccccc1)O2 (stereo not given) | 5.00 | 5.72 | – |
| COc1cccc2c1-c1ccc(NS(C)(=O)=O)c(Br)c1C(c1ccccc1)O2 (stereo not given) | – | 6.37 | pIC50 [3]: 5.64; pIC50 [4]: 6.28; pIC50 [5]: 6.34; pIC50 [6]: 5.00 |
| COc1cccc2c1-c1ccc(NS(C)(=O)=O)cc1C(c1ccc(Oc3ccccc3)cc1)O2 (stereo not given) | 7.20 | 6.07 | – |
| COc1cccc2c1-c1ccc(NS(C)(=O)=O)cc1C(c1ccccc1)O2 (stereo not given) | – | 7.06 | pIC50 [7]: 5.19; pIC50 [3]: < 5.00; pIC50 [8]: 7.72; pIC50 [5]: 4.64 |
| CCS(=O)(=O)Nc1ccc2c(c1)C(c1ccccc1)Oc1cccc(OC)c1-2 (stereo not given) | – | 6.60 | pIC50 [8]: 7.21 |
| COc1cccc2c1-c1ccc(NS(=O)(=O)c3ccccc3)cc1C(c1ccccc1)O2 (stereo not given) | – | 6.86 | pIC50 [9]: 6.84 |
| COc1cccc2c1-c1ccc(NS(C)(=O)=O)cc1C(c1ccsc1)O2 (stereo not given) | – | 7.37 | pIC50 [10]: 7.96 |
| COc1cccc2c1-c1ccc(NS(=O)(=O)c3cccs3)cc1C(c1ccccc1)O2 (stereo not given) | – | 7.03 | pIC50 [11]: 7.74 |
